From PubChem
The list is not random: actives were taken first. Their share in the collection is about 1.9%.
UBC9 SUMO inh: inhibitors of in vitro SUMOylation cascade, primary screen, biochemical, HTRF, uHTS. SUMO-conjugating enzyme UBC9 (Homo sapiens), P63279. HTRF SUMOylation assay, SAE1/SAE2 + UBC9. inhibition, % at 35 µM. 0.36% of 290,000 active; in the data active = inhibition above about 50%, passing the limit was not always enough
Target sequence (P63279 whole entry, looked up): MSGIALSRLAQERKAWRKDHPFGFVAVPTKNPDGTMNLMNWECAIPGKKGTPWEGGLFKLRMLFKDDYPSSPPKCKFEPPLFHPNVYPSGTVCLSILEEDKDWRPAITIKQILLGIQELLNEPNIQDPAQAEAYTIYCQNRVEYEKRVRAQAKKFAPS
SUMO1-SIM PPI: modulators of SUMO1 protein-protein interactions, primary screen, biochemical, uHTS | 0.33% of 360,000 active | SUMO1 binding to a labelled peptide, TR-FRET, 1 h | inhibition, % at 20 µM | Small ubiquitin-related modifier 1 (Homo sapiens), P63165; in the data active = inhibition above about 37%
Target sequence (P63165 whole entry, looked up): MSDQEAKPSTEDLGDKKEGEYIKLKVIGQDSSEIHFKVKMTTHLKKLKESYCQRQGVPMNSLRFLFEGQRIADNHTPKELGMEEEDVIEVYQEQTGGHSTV
DNMT1 block: human DNMT1 methyltransferase inhibitors, primary screen, biochemical, molecular beacon, fluorescence, HinP1I cleavage, uHTS. DNA (cytosine-5)-methyltransferase 1 (Homo sapiens), P26358. AID 588458, 2011. inhibition (reported as % activation of signal), % at 10 µM. 0.83% of 360,000 active; in the data active = inhibition above about 50%
STEP inh: STEP phosphatase inhibitors, primary screen, biochemical, fluorescence intensity, uHTS; recombinant STEP, OMFP fluorogenic substrate; inhibition, % at 20 µM; 0.25% of 360,000 active;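 active = inhibition at 20 µM, scaled per plate between control wells, above about 37%, limit read from the data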;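 note: 0% = DMSO with enzyme and substrate and 100% = substrate only without enzyme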
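Material: STEP (striatal-enriched tyrosine phosphatase) enzyme, cell-free | Medium: 50 mM Bis-Tris pH 6.0 with 2.5 mM DTT and 0.005% Tween 20 | Read-out: Percent inhibition scaled to no-enzyme and uninhibited-enzyme controls, plate-pattern corrected | Signal: Fluorescence read at 480 nm ex / 540 nm em | Times: 20 min reaction, room temperature, in the dark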
Scp1 inh: Scp-1 phosphatase inhibitors, primary screen, biochemical, colorimetric, uHTS; AID 493091, 2011; 0.88% of 340,000 active; Carboxy-terminal domain RNA polymerase II polypeptide A small phosphatase 1 (Homo …; inhibition, % at 20 µM; Recombinant Scp1, phosphopeptide, malachite green phosphate absorbance;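 active = inhibition above about 50% at 20 µM, limit read from the data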;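 note: plate controls were DMSO wells with enzyme for no effect and wells lacking enzyme for full effect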
Target sequence (Q9GZU7 76-261 limits assumed): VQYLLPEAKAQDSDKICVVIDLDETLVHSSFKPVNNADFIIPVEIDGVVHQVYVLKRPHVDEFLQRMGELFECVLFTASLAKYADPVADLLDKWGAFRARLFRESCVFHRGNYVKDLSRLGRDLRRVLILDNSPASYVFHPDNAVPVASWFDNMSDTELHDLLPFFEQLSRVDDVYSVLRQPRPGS
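assay system = SCP-1 phosphatase catalytic domain, residues 76-261 | buffer or medium = 50 mM Tris acetate pH 5.5, 0.005% Tween-20, 10 mM MgCl2 | incubation = enzyme reaction 45 min at room temperature, colour 5 min, stabilisation 30 min | signal = Phosphate-binding colour reagent, absorbance read at 630 nm | measure = % inhibition at 20 µM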
LMPTP block: LMPTP phosphatase inhibitors, primary screen, biochemical, fluorescence intensity, uHTS. inhibition, % at 20 µM. 0.22% of 360,000 active. Low molecular weight phosphotyrosine protein phosphatase (Homo sapiens), P24666. recombinant LMPTP-A, OMFP fluorogenic substrate;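 active = compounds that cut the enzyme signal by at least half of the control window in the single-dose screen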;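 note: plate controls were DMSO wells with enzyme plus substrate for no effect and substrate without enzyme for full effect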
Target sequence (P24666 whole entry, looked up): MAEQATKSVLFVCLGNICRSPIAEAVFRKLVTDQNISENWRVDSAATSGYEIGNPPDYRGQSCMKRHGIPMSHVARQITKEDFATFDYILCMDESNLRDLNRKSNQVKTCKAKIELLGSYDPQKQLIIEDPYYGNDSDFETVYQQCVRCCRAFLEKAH
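Material: LMPTP-A; amount: 0.625 nM enzyme; doses: single 20 µM dose; times: reaction 50 min, room temperature, dark; technique: fluorescence intensity of OMFP turnover product; benchmarks: no-enzyme and uninhibited controls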
* hit, by the source's call; / = no result shown.

SMILES	UBC9 SUMO inh	SUMO1-SIM PPI	DNMT1 block	STEP inh	Scp1 inh	LMPTP block
Cc1cc(C)cc(NC(=O)c2cccn2-c2ncc(C(F)(F)F)cc2Cl)c1	-39.8	-4.3	3.3	1.0	-8.4	3.4
CC1CCN(C(=O)CSc2nnc(-c3ccccc3F)o2)CC1	-3.2	54.5*	-0.4	2.0	-3.8	-0.7
O=C(Nc1ccc2ccccc2c1)C(c1ccc(C(F)(F)F)cc1)n1c(=O)c(-c2cc3ccccc3[nH]2)nc2ccccc21 (stereo not drawn)	/	6.3	/	/	/	5.5
CCn1cc(C(=O)O)c(=O)c2cc(F)c(N3CCN(C(=S)NC(=O)c4ccc(F)cc4)CC3)cc21	23.9	5.7	0.7	2.2	18.8	67.6*
CC1=NOC(=O)/C1=C\c1ccc(-c2ccccc2Br)o1	37.7	29.9	51.7*	3.4	-3.4	5.2
COc1cc(N=c2ssnc2Cl)cc(OC)c1OC	-26.4	-4.4	-0.1	12.0	-4.3	57.4*
O=C(COC(=O)/C=C/c1cccc(C(F)(F)F)c1)NC(=O)NCc1ccccc1	/	4.4	3.2	0.4	-9.5	-0.9
C=CCCC(=O)Nc1nc(C)c(-c2csc(Nc3cccc(OC)c3)n2)s1	21.3	77.9*	-44.3	0.1	6.1	-1.4
Cc1cc(N2CCN(S(=O)(=O)c3ccc(Cl)c(Cl)c3)CC2)c2ccccc2n1	-9.0	6.6	-2.1	3.0	6.4	54.6*
Nc1nn2c(-c3ccccc3)cc(=O)[nH]c2c1N=Nc1ccc(Br)cc1	22.0	-3.0	-31.2	14.5	12.8	56.3*
N#Cc1c(-c2ccccc2)nc(SCC(=O)N2c3ccccc3Sc3ccccc32)[nH]c1=O	/	46.5*	4.5	-3.7	-2.0	3.7
CCN1/C(=C/c2ccc3cc(C)ccc3[n+]2CC)Sc2ccccc21	-18.0	-123.5	20.8	11.0	31.7	72.0*
O=C1/C(=C\c2cc([N+](=O)[O-])ccc2O)SC(=S)N1Cc1ccc(Cl)cc1	49.9	18.6	57.0*	-17.6	-19.8	4.0
CCCCc1cc(=O)oc2cc(OC(C)C(=O)NCC3CCC(C(=O)O)CC3)c(Cl)cc12 (stereo not drawn)	14.1	8.8	-0.8	-2.0	12.2	-2.2
Cc1cc2[nH]c3c4ccccc4nc(C)c3c2cc1C	/	18.0	10.3	5.6	0.5	55.1*
Cc1noc(C)c1S(=O)(=O)Nc1ccc2c(c1)C(=O)N([C@H](C)CO)C[C@H](C)[C@@H](CN(C)C(=O)Nc1ccccc1)O2	/	4.2	2.6	-0.1	79.3*	-1.8
O=S(=O)(/C=C/C=C/S(=O)(=O)c1ccccc1)c1ccccc1	/	40.5*	14.4	0.9	-0.3	0.2
Cc1cccc(C(=O)O/N=C(/c2ccccc2)c2ccncc2)c1	18.5	40.3*	-1.4	3.6	3.8	0.7
CC1=NN(c2ccc(S(=O)(=O)O)cc2C)C(=O)C1	83.9*	12.7	-9.7	-3.4	-2.3	1.7
CN1C(=O)/C(=C/c2ccc(C(=O)Nc3ccc(O)cc3C(=O)O)cc2)SC1=S	15.4	32.6	-5.1	97.5*	46.9	18.8
COCCn1c(=N)c(C(=O)NCCc2ccccc2)cc2c(=O)n3cccc(C)c3nc21	/	-13.7	3.0	-0.7	3.2	2.9
Cc1nc(NC(=O)c2ccccc2)sc1-c1csc(Nc2ccc(C(=O)O)cc2)n1	41.3	91.8*	-6.3	0.7	80.5*	42.8
O=C1NC(=O)/C(=C\c2ccc(O)cc2O)S1	37.7	9.6	31.6	1.2	53.1*	32.0
O=C(COC(=O)c1ccc(S(=O)(=O)NCc2ccco2)cc1)NCc1ccc(F)cc1	/	2.3	1.0	-2.8	4.1	0.6
CSc1ccc(CN(C)CC(=O)Nc2ccc(C)cc2Br)cc1	-18.3	-3.2	5.5	-2.2	-3.7	-8.0
SMILES	UBC9 SUMO inh	SUMO1-SIM PPI	DNMT1 block	STEP inh	Scp1 inh	LMPTP block
S=C(Nc1ccc2nccnc2c1)N1CCOCC1	89.0*	-13.8	-6.4	-0.8	-3.1	0.3
CC(CC(=O)OCC(=O)Nc1ccc2[nH]c(=O)[nH]c2c1)c1ccccc1 (stereo not drawn)	/	46.1*	2.1	-1.5	4.8	0.2
O=C(CSc1nnc(Nc2ccccc2F)s1)NC1CCS(=O)(=O)C1 (stereo not drawn)	/	1.6	5.2	-4.9	-0.1	-0.2
CC1(C)Oc2ccc(C(=O)NNC(=O)Nc3ccccc3)cc2NC1=O	-5.7	5.1	6.7	0.1	3.5	0.5
COc1ccc(OC)c(/C=C/c2ccnc3ccccc23)c1	/	-18.0	-2.7	-0.1	2.2	6.4
Cc1[nH]n(-c2ccccc2)c(=O)c1C(C[N+](=O)[O-])c1ccc(F)cc1 (stereo not drawn)	88.2*	-0.9	-14.2	-1.4	-4.6	-0.5
CC(C)(C)Cc1nnc(NC(=O)CCc2ccccc2)s1	13.5	-1.1	2.7	0.4	5.2	0.0
COC(=O)c1ccccc1NC(=O)CSc1nncn1-c1cccnc1	8.5	6.8	1.6	4.0	-5.5	-1.6
O=C(NOCc1ccccc1)c1ccccc1	/	4.5	5.7	1.1	1.3	0.4
O=[N+]([O-])c1ccc(O)c(/C=N/Nc2ccccn2)c1	-93.2	-27.2	0.9	3.7	-2.7	0.3
Cn1c2ccccc2c2cc(/C=N/NC(=O)c3cc(O)ccc3O)ccc21	57.5*	33.6	46.2	34.1	58.8*	43.3
Brc1ccc2c(c1)-c1ccccc1C1=NCCN12	/	0.7	53.4*	3.7	/	5.7
O=C(O)CNc1nc(-c2ccccc2)nc2ccccc12	12.1	1.5	0.2	-3.2	-6.8	3.6
C/C=C\C=C/C(=O)Nc1cccc(C2=NOC3(C2)C[C@@H](C(N)=O)N(C(=O)/C=C/C=C\C)C3)c1 (stereo partly drawn)	-6.0	95.2*	64.4*	2.5	79.5*	6.4
CCc1ccc(NC(=O)c2noc3c2CCc2ccccc2-3)cc1	8.2	1.0	-4.9	2.9	-13.1	1.5
O=C(O)c1cc(-c2cc(C(=O)O)c3ccccc3n2)nc2ccccc12	5.1	/	/	/	/	/
